# Assays:
# Staphylococcus aureus [1] = assay: Antibacterial activity against methicillin-resistant Staphylococcus aureus strains 15 1 to 4 assessed as reduction in bacterial growth incubated for 18 to 20 hrs by CLSI based microdilution method; type: functional; details: time 18-20 hrs
# In short: (§1)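 Broth microdilution per CLSI. Compounds dissolved in DMSO (levofloxacin and meropenem in water) as 64 μg/mL stock, then serial twofold dilutions in broth giving 64 to 0.008 μg/mL. […] Clinical isolates tested as several strains per group; racemic GP-1 served as positive control; values given as MIC ranges.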
# Staphylococcus aureus [2] = assay: Antibacterial activity against methicillin-sensitive Staphylococcus aureus strains 15 1 to 4 assessed as reduction in bacterial growth incubated for 18 to 20 hrs by CLSI based microdilution method; type: functional; details: time 18-20 hrs; in short: as §1
# [3] = test system: Staphylococcus epidermidis; assay: Antibacterial activity against methicillin-resistant Staphylococcus epidermidis strains 15 1 to 4 assessed as reduction in bacterial growth incubated for 18 to 20 hrs by CLSI based microdilution method; type: functional; details: time 18-20 hrs; in short: as §1
# [4] = test system: Staphylococcus epidermidis; assay: Antibacterial activity against methicillin-sensitive Staphylococcus epidermidis strains 15 1 to 4 assessed as reduction in bacterial growth incubated for 18 to 20 hrs by CLSI based microdilution method; type: functional; details: time 18-20 hrs; in short: as §1
# Escherichia coli [5] = assay: Antibacterial activity against ESBL-producing Escherichia coli ATCC 35218 strains 15 1 to 3 assessed as reduction in bacterial growth incubated for 18 to 20 hrs by CLSI based microdilution method; type: functional; details: time 18-20 hrs
# In short: (§2)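 CLSI broth microdilution. Compounds in DMSO (levofloxacin and meropenem in water), serial twofold dilutions in broth, 64 to 0.008 μg/mL. […] Results reported as MIC ranges across strains.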
# Escherichia coli [6] = assay: Antibacterial activity against Escherichia coli ATCC 35218 strains 15 1 to 3 assessed as reduction in bacterial growth incubated for 18 to 20 hrs by CLSI based microdilution method; type: functional; details: time 18-20 hrs; in short: as §2
# Pseudomonas aeruginosa [7] = assay: Antibacterial activity against multidrug resistant Pseudomonas aeruginosa strains 15 1 to 3 assessed as reduction in bacterial growth incubated for 18 to 20 hrs by CLSI based microdilution method; type: functional; details: time 18-20 hrs; in short: as §1
# [8] = target: hERG (KCNH2) potassium channel (Homo sapiens, UniProt Q12809); assay: Inhibition of hERG potassium channel assessed as maximum inhibition rate at 40 uM at -80 mV holding potential incubated for 120 seconds by whole cell-automated voltage clamp analysis assay relative to control; type: toxicity; details: time 120 sec
# In short: (§3)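 Automated whole-cell patch clamp, holding potential −80 mV. Voltage protocol applied every 20 s. Baseline set with external solution containing 0.1% DMSO and stabilised 3 min. Compound applied until steady state, at least 3 min, then washout. Maximum tested concentration 40 μM, or 3 μM for cisapride as positive control.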
# [9] = target: Voltage-gated inwardly rectifying potassium channel KCNH2 (Homo sapiens, UniProt Q12809); assay: Inhibition of hERG potassium channel assessed as […] at -80 mV holding potential incubated for 120 seconds by whole cell-automated voltage clamp analysis assay; type: toxicity; in short: as §3
# Escherichia coli [10] = assay: Antibacterial activity against ESBL-producing multidrug resistant Escherichia coli assessed as reduction in bacterial growth incubated for 18 to 20 hrs by CLSI based microdilution method; type: functional; details: time 18-20 hrs; in short: as §1
# Escherichia coli [11] = assay: Antibacterial activity against multidrug resistant wild type Escherichia coli ATCC BAA-2340 assessed as reduction in bacterial growth incubated for 18 to 20 hrs by CLSI based microdilution method; type: functional; details: time 18-20 hrs; in short: as §1
# Escherichia coli [12] = assay: Antibacterial activity against multidrug resistant wild type Escherichia coli NCTC 13353 assessed as reduction in bacterial growth incubated for 18 to 20 hrs by CLSI based microdilution method; type: functional; details: time 18-20 hrs; in short: as §1
# Klebsiella pneumoniae [13] = assay: Antibacterial activity against KPC2-producing multidrug resistant Klebsiella pneumoniae assessed as reduction in bacterial growth incubated for 18 to 20 hrs by CLSI based microdilution method; type: functional; details: time 18-20 hrs; in short: as §1
# Klebsiella pneumoniae [14] = assay: Antibacterial activity agains wild type Klebsiella pneumoniae ATCC BAA-1705 assessed as reduction in bacterial growth incubated for 18 to 20 hrs by CLSI based microdilution method; type: functional; details: time 18-20 hrs; in short: as §2
# Klebsiella pneumoniae [15] = assay: Antibacterial activity agains wild type Klebsiella pneumoniae ATCC BAA-2470 assessed as reduction in bacterial growth incubated for 18 to 20 hrs by CLSI based microdilution method; type: functional; details: time 18-20 hrs; in short: as §1
# Acinetobacter baumannii [16] = assay: Antibacterial activity agains OXA23-producing multidrug resistant Acinetobacter baumannii assessed as reduction in bacterial growth incubated for 18 to 20 hrs by CLSI based microdilution method; type: functional; details: time 18-20 hrs; in short: as §1
# Acinetobacter baumannii [17] = assay: Antibacterial activity against wild type Acinetobacter baumannii NCTC 13304 assessed as reduction in bacterial growth incubated for 18 to 20 hrs by CLSI based microdilution method; type: functional; details: time 18-20 hrs; in short: as §1
# Pseudomonas aeruginosa [18] = assay: Antibacterial activity against IMP4-producing multidrug resistant Pseudomonas aeruginosa assessed as reduction in bacterial growth incubated for 18 to 20 hrs by CLSI based microdilution method; type: functional; details: time 18-20 hrs; in short: as §1
# Pseudomonas aeruginosa [19] = assay: Antibacterial activity against wild type Pseudomonas aeruginosa ATCC 27853 assessed as reduction in bacterial growth incubated for 18 to 20 hrs by CLSI based microdilution method; type: functional; details: time 18-20 hrs; in short: as §2
# [20] = Metabolic stability in rat liver microsome assessed as elimination half life at 0.1 uM in presence of NADPH incubated upto 60 mins by LC-MS/MS analysis; type: ADME; details: liver microsomes, read-out: beta t1/2
# In short: (§4)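 Compound at 0.1 μM final, in 0.01% DMSO with 0.005% BSA. Incubated with rat or human liver microsomes at 0.33 mg/mL in 0.1 M Tris-HCl, pH 7.4, with 5 mM MgCl₂ and 1 mM NADPH, at 37 °C. Samples at 0, 7, 17, 30 and 60 min quenched with cold methanol and analysed by LC-MS/MS. Half-life, Cl_int and MF% derived as previously described.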
# [21] = Metabolic stability in human liver microsome assessed as elimination half life at 0.1 uM in presence of NADPH incubated upto 60 mins by LC-MS/MS analysis; type: ADME; details: liver microsomes, read-out: beta t1/2; in short: as §4
# [22] = Metabolic stability in rat liver microsome assessed as intrinsic clearance at 0.1 uM in presence of NADPH incubated upto 60 mins by LC-MS/MS analysis; type: ADME; details: microsomes, 1 h; in short: as §4
# [23] = Metabolic stability in human liver microsome assessed as intrinsic clearance at 0.1 uM in presence of NADPH incubated upto 60 mins by LC-MS/MS analysis; type: ADME; details: microsomes, 1 h; in short: as §4
# [24] = Metabolic stability in rat liver microsome assessed as metabolic bioavailability at 0.1 uM in presence of NADPH incubated upto 60 mins by LC-MS/MS analysis; type: ADME; details: liver microsomes; in short: as §4
# [25] = Metabolic stability in human liver microsome assessed as metabolic bioavailability at 0.1 uM in presence of NADPH incubated upto 60 mins by LC-MS/MS analysis; type: ADME; details: liver microsomes; in short: as §4
# [26] = AUC (0 to infinity) in Sprague-Dawley rat at 4 mg/kg, iv measured upto 24 hrs by LC-MS/MS analysis; type: ADME, organism-based; set-up: time < 24 hrs, dose 4 mg/kg, route iv; details: in vivo
# In short: (§5)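 Male Sprague-Dawley rats, n = 3 per group, single intravenous dose. For 4 mg/kg: 180–280 g rats, vehicle 5% DMSO + 5% EtOH + 40% PEG300 + 50% saline, blood from the retrobulbar vein at 0.05–24 h. For 5 and 20 mg/kg: 180–300 g rats, vehicle 5% DMSO + 5% solutol + 90% saline, sampled at 0.083–24 h. Plasma quantified by LC/MS/MS. Parameters from mean plasma concentration by noncompartmental analysis; values are mean ± standard deviation.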
# [27] = Elimination half life in Sprague-Dawley rat at 4 mg/kg, iv measured upto 24 hrs by LC-MS/MS analysis; type: ADME, organism-based; details: in vivo, read-out: beta t1/2 (converted); in short: as §5
# [28] = MRT in Sprague-Dawley rat at 4 mg/kg, iv measured upto 24 hrs by LC-MS/MS analysis; type: ADME, organism-based; details: in vivo; in short: as §5
# [29] = Clearance in Sprague-Dawley rat at 4 mg/kg, iv measured upto 24 hrs by LC-MS/MS analysis; type: ADME, organism-based; details: in vivo; in short: as §5
# [30] = Volume of distribution at the steady state in Sprague-Dawley rat at 4 mg/kg, iv measured upto 24 hrs by LC-MS/MS analysis; type: ADME, organism-based; details: in vivo, read-out: Vdss; in short: as §5
# Sequence of hERG (KCNH2) potassium channel (Q12809 whole entry): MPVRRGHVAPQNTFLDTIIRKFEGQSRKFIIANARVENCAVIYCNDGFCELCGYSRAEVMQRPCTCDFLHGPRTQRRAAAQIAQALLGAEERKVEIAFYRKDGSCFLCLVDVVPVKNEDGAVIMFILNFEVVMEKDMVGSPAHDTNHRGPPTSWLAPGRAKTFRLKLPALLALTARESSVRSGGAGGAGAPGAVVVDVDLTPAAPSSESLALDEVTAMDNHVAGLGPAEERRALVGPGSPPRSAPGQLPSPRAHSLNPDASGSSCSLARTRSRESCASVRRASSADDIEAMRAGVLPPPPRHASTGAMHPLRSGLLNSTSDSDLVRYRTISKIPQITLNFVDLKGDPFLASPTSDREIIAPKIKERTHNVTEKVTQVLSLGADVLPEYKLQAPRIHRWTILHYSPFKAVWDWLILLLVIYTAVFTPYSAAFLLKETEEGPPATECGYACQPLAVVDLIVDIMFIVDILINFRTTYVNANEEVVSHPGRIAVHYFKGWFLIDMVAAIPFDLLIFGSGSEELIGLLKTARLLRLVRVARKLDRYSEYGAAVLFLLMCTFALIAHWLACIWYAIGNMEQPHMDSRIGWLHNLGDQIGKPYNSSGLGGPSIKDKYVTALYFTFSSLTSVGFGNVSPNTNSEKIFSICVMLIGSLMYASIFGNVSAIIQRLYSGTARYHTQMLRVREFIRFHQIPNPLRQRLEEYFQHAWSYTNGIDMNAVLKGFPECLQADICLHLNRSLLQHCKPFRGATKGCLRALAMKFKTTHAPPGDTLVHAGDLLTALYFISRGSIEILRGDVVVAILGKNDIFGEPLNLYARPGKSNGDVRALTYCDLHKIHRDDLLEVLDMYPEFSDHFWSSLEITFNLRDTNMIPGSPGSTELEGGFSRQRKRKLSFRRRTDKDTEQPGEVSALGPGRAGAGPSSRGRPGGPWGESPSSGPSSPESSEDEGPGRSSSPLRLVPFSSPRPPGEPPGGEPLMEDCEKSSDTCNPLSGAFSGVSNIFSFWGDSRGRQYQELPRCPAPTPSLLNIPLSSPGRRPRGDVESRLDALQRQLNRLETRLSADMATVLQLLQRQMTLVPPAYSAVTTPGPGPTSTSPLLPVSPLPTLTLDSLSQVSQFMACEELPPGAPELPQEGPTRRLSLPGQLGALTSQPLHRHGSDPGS
# Sequence of Voltage-gated inwardly rectifying potassium channel KCNH2 (Q12809 whole entry): as above
smiles,measurement,setting,value
CCC(CN)=C1CN(c2nc(Oc3ccc4c(c3)C(=O)NC4)nc3[nH]c4c(NC)cc(F)cc4c23)C1,MIC,Staphylococcus aureus [1],0.5 µg/mL
same,MIC,Staphylococcus aureus [2],0.5 µg/mL
same,MIC,[3],0.06 µg/mL
same,MIC,[4],0.06 µg/mL
same,MIC,Escherichia coli [5],8 µg/mL
same,MIC,Escherichia coli [6],> 8 µg/mL
same,MIC,Pseudomonas aeruginosa [7],16 µg/mL
CNc1cc(F)cc2c1[nH]c1nc(Oc3cnc(C)nc3)nc(N3CC(=C(C)C(C)N)C3)c12 (racemic),MIC,Staphylococcus aureus [2],< 0.008 µg/mL
same,MIC,[4],< 0.008 µg/mL
same,MIC,Escherichia coli [5],0.5 µg/mL
same,MIC,Escherichia coli [6],0.25 µg/mL
same,MIC,Pseudomonas aeruginosa [7],1 µg/mL
same,"inhibition at 2 min, 40 µM",[8],37%
same,IC50,[9],> 40 µM
same,MIC,Escherichia coli [10],0.5 µg/mL
same,MIC,Escherichia coli [11],0.5 µg/mL
same,MIC,Escherichia coli [12],0.25 µg/mL
same,MIC,Klebsiella pneumoniae [13],2 µg/mL
same,MIC,Klebsiella pneumoniae [14],8 µg/mL
same,MIC,Klebsiella pneumoniae [15],2 µg/mL
same,MIC,Acinetobacter baumannii [16],0.25 µg/mL
same,MIC,Acinetobacter baumannii [17],0.5 µg/mL
same,MIC,Pseudomonas aeruginosa [18],4 µg/mL
same,MIC,Pseudomonas aeruginosa [19],2 µg/mL
same,half-life at 0.1 µM,[20],0.278 h
same,half-life at 0.1 µM,[21],8.23 h
same,CLH,[22],126 mL/min/g
same,CLH,[23],4.25 mL/min/g
same,"Fh at 1 h, 0.1 µM",[24],26.1%
same,"Fh at 1 h, 0.1 µM",[25],82.2%
same,AUC(0-inf),[26],1510 ng·h/mL
same,half-life,[27],5.7 h
same,MRT,[28],4.7 h
same,clearance,[29],44.1 mL/min/kg
same,Vd,[30],12.3 L/kg
CCC(CN)=C1CN(c2nc(C#N)nc3[nH]c4c(NC)cc(F)cc4c23)C1,MIC,Staphylococcus aureus [1],2 µg/mL
same,MIC,Staphylococcus aureus [2],2 µg/mL
same,MIC,[3],0.5 µg/mL
same,MIC,[4],0.25 µg/mL
same,MIC,Escherichia coli [5],0.5 µg/mL
same,MIC,Escherichia coli [6],0.25 µg/mL
same,MIC,Pseudomonas aeruginosa [7],16 µg/mL
